{"source": "ChEMBL document CHEMBL1255469", "about": "“In vitro activity of a new isothiazoloquinolone, ACH-702, against Mycobacterium tuberculosis and other mycobacteria” (2010)", "key": {"[1]": {"test_system": "Mycobacterium tuberculosis", "experiment": "Antimicrobial activity against isoniazid and rifampin-resistant Mycobacterium tuberculosis clinical isolates after 7 days by broth microdilution assay", "format": "functional", "details": "168 h", "how_it_was_run": "(§1)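 Alamar Blue broth microdilution in 7H9GC broth (Middlebrook 7H9 base, glycerol, Casitone, 10% OADC). Drug stock 1 mg/ml in 100% DMSO, diluted in broth to a final 0.03 to 8 μg/ml. M. tuberculosis H37Rv served as the susceptible-strain control. Isoniazid and rifampin resistance was assigned beforehand by the proportion method.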"}, "[2]": {"test_system": "Mycobacterium tuberculosis", "experiment": "Antimicrobial activity against isoniazid or rifampin-resistant Mycobacterium tuberculosis clinical isolates after 7 days by broth microdilution assay", "format": "functional", "details": "168 h", "how_it_was_run": "as §1"}}}
{"smiles": "COc1c(N2CC[C@@H](C(C)(C)N)C2)c(F)cc2c(=O)c3c(=O)[nH]sc3n(C3CC3)c12", "values": [{"measurement": "MIC50", "setting": "[1]", "value": 0.06, "unit": "µg/mL"}, {"measurement": "MIC90", "setting": "[1]", "value": 0.12, "unit": "µg/mL"}, {"measurement": "MIC50", "setting": "[2]", "value": 0.12, "unit": "µg/mL"}, {"measurement": "MIC90", "setting": "[2]", "value": 0.12, "unit": "µg/mL"}]}
